Source: ChEMBL document CHEMBL5136969, “A niclosamide-tobramycin hybrid adjuvant potentiates cefiderocol against P. aeruginosa” (2021)
Activity calls are given as the source filed them.

Experiments:
[1] = system: Pseudomonas aeruginosa; experiment: Potentiation of ceftazidime-induced antibiotic activity against MDR clinical isolate Pseudomonas aeruginosa PA259 assessed as MIC fold reduction at 8 ug/ml after 18 hrs by microbroth dilution method; type: functional, organism-based; conditions: dose 8.0 µg/ml
Summary of the method: (§1)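 Adjuvant held at a fixed 8 μg/mL while the antibiotic was 2-fold serially diluted in Mueller-Hinton broth (MHB), per CLSI microbroth dilution. Overnight cultures were adjusted in saline to 0.5 McFarland, then diluted 1:50 in MHB to about 5 × 10^5 CFU/mL final, and incubated 18 h at 37 °C. MIC was the lowest concentration with no visible turbidity, confirmed at 590 nm. Fold potentiation = MIC alone / MIC with adjuvant.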

[2] = system: Escherichia coli; experiment: Antibacterial activity against Escherichia coli 94474 assessed as reduction in bacterial growth after 18 hrs in presence of cefiderocol by microbroth dilution method; type: functional
Summary of the method: (§2)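 Checkerboard in Mueller-Hinton broth: cefiderocol 2-fold diluted on one axis, adjuvant 2-fold on the other. Overnight cultures were adjusted to 0.5 McFarland in saline, diluted 1:50 in MHB, and inoculated at about 5 × 10^5 CFU/mL. Incubation was 18 h at 37 °C. Turbidity was read visually and confirmed at 590 nm. FIC index = FIC of antibiotic + FIC of adjuvant; ≤0.5 synergy, >4 antagonism.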

[3] = system: Escherichia coli; experiment: Potentiation of aztreonam-induced antibiotic activity against Escherichia coli ATCC 25922 assessed as MIC fold reduction at 8 ug/ml after 18 hrs by microbroth dilution method; type: functional; conditions: dose 8 µg/ml
Summary of the method: (§3)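 Initial screen in MHB using a fixed 8 μg mL−1 of adjuvant combined with each antibiotic under 2-fold dilution. Broth microdilution used about 5 × 10^5 CFU/mL at 37 °C for 18 h, with visible turbidity read and confirmed at 590 nm. Fold-potentiation = antibiotic MIC alone ÷ antibiotic MIC with adjuvant.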

[4] = system: Acinetobacter baumannii; experiment: Antibacterial activity against Acinetobacter baumannii AB031 assessed as reduction in bacterial growth after 18 hrs by microbroth dilution method; type: functional
Summary of the method: (§4)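 CLSI microbroth dilution in MHB. Overnight cultures were adjusted to 0.5 McFarland in saline, diluted 1:50, and inoculated at about 5 × 10^5 CFU/mL. Agents were 2-fold serially diluted and incubated 18 h at 37 °C. MIC is the lowest concentration without visible turbidity, confirmed by absorbance at 590 nm. Medium with and without cells served as controls.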

[5] = system: Enterobacter cloacae; experiment: Antibacterial activity against Enterobacter cloacae 121187 assessed as reduction in bacterial growth after 18 hrs by microbroth dilution method; type: functional; summary of the method: as §4
[6] = system: Acinetobacter baumannii; experiment: Potentiation of minocycline-induced antibiotic activity against Acinetobacter baumannii ATCC 17978 assessed as MIC fold reduction at 8 ug/ml after 18 hrs by microbroth dilution method; type: functional; conditions: dose 8 µg/ml; summary of the method: as §1
[7] = system: Acinetobacter baumannii; experiment: Potentiation of doxycycline-induced antibiotic activity against Acinetobacter baumannii ATCC 17978 assessed as MIC fold reduction at 8 ug/ml after 18 hrs by microbroth dilution method; type: functional; conditions: dose 8 µg/ml; summary of the method: as §1
[8] = system: Pseudomonas aeruginosa; experiment: Potentiation of cefotaxime-induced antibiotic activity against Pseudomonas aeruginosa PAO1 assessed as MIC fold reduction at 8 ug/ml after 18 hrs by microbroth dilution method; type: functional; conditions: dose 8 µg/ml; summary of the method: as §1
[9] = system: Acinetobacter baumannii; experiment: Potentiation of fosfomycin-induced antibiotic activity against Acinetobacter baumannii ATCC 17978 assessed as MIC fold reduction at 8 ug/ml after 18 hrs by microbroth dilution method; type: functional; conditions: dose 8 µg/ml; summary of the method: as §1
[10] = system: Escherichia coli; experiment: Potentiation of piperacilin-induced antibiotic activity against Escherichia coli ATCC 25922 assessed as MIC fold reduction at 8 ug/ml after 18 hrs by microbroth dilution method; type: functional; conditions: dose 8 µg/ml
[11] = system: Acinetobacter baumannii; experiment: Potentiation of trimethoprim-induced antibiotic activity against Acinetobacter baumannii ATCC 17978 assessed as MIC fold reduction at 8 ug/ml after 18 hrs by microbroth dilution method; type: functional; conditions: dose 8 µg/ml
[12] = system: Acinetobacter baumannii; experiment: Potentiation of ceftazidime-induced antibiotic activity against Acinetobacter baumannii ATCC 17978 assessed as MIC fold reduction at 8 ug/ml after 18 hrs by microbroth dilution method; type: functional; conditions: dose 8 µg/ml; summary of the method: as §1
[13] = system: Enterobacter cloacae; experiment: Antibacterial activity against Enterobacter cloacae 118564 assessed as reduction in bacterial growth after 18 hrs by microbroth dilution method; type: functional; summary of the method: as §4
[14] = system: Pseudomonas aeruginosa; experiment: Potentiation of moxifloxacin-induced antibiotic activity against Pseudomonas aeruginosa PA263 assessed as MIC fold reduction in ID-CAMHB condition at 8 ug/ml after 18 hrs by microbroth dilution method; type: functional, organism-based; conditions: dose 8.0 µg/ml
[15] = system: Pseudomonas aeruginosa; experiment: Potentiation of cefiderocol-induced antibiotic activity against MDR clinical isolate Pseudomonas aeruginosa PA260 assessed as MIC fold reduction at 8 ug/ml after 18 hrs by microbroth dilution method; type: functional, organism-based; conditions: dose 8.0 µg/ml; summary of the method: as §3
[16] = system: Enterobacter cloacae; experiment: Antibacterial activity against Enterobacter cloacae 117029 assessed as reduction in bacterial growth after 18 hrs in presence of cefiderocol by microbroth dilution method; type: functional; summary of the method: as §2
[17] = system: Pseudomonas aeruginosa; experiment: Antibacterial activity against MDR clinical isolate Pseudomonas aeruginosa PA86052 assessed as reduction in bacterial growth after 18 hrs in presence of cefiderocol by microbroth dilution method; type: functional
Summary of the method: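 Checkerboard in MHB. Cefiderocol was 2-fold serially diluted along one axis and the adjuvant along the other. Inoculum was prepared from 0.5 McFarland saline suspensions diluted 1:50 in MHB, giving about 5 × 10^5 CFU/mL final. Plates ran 18 h at 37 °C, with turbidity confirmed at 590 nm. FIC = combination MIC ÷ MIC alone for each agent, and FIC index = sum of both. Interpretation: ≤0.5 synergy, >0.5–4 additive, >4 antagonism.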

[18] = system: Pseudomonas aeruginosa; experiment: Antibacterial activity against colistin-resistant clinical isolate Pseudomonas aeruginosa PA114228 assessed as potentiation of cefiderocol antibacterial activity by measuring FIC index after 18 hrs by microbroth dilution method; type: functional
Summary of the method: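 Checkerboard in MHB (iron-replete, not iron-depleted CAMHB). Cefiderocol was 2-fold serially diluted along one axis and the adjuvant along the other. Inoculum was 0.5 McFarland diluted 1:50, about 5 × 10^5 CFU/mL final. Incubation was 18 h at 37 °C, with turbidity read visually and confirmed at 590 nm. FIC was the MIC in combination over the MIC alone for each agent, and the FIC index was their sum. Cut-offs were ≤0.5 synergy, >0.5–4 additive, >4 antagonism.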

[19] = system: Pseudomonas aeruginosa; experiment: Potentiation of antibiotic activity against Pseudomonas aeruginosa PA259 assessed as MIC fold reduction in ID-CAMHB condition at 8 ug/ml after 18 hrs by microbroth dilution method; conditions: dose 8.0 µg/ml
[20] = system: Pseudomonas aeruginosa; experiment: Potentiation of ceftolozane-induced antibiotic activity against MDR clinical isolate Pseudomonas aeruginosa PA259 assessed as MIC fold reduction at 8 ug/ml after 18 hrs by microbroth dilution method; type: functional, organism-based; conditions: dose 8.0 µg/ml; summary of the method: as §1
[21] = system: Acinetobacter baumannii; experiment: Potentiation of piperacilin-induced antibiotic activity against Acinetobacter baumannii ATCC 17978 assessed as MIC fold reduction at 8 ug/ml after 18 hrs by microbroth dilution method; type: functional; conditions: dose 8 µg/ml
[22] = system: Pseudomonas aeruginosa; experiment: Potentiation of cefiderocol-induced antibiotic activity against Pseudomonas aeruginosa PAO1 assessed as MIC fold reduction at 8 ug/ml after 18 hrs by microbroth dilution method; type: functional; conditions: dose 8 µg/ml; summary of the method: as §3
[23] = system: Acinetobacter baumannii; experiment: Potentiation of ciprofloxacin-induced antibiotic activity against Acinetobacter baumannii ATCC 17978 assessed as MIC fold reduction at 8 ug/ml after 18 hrs by microbroth dilution method; type: functional; conditions: dose 8 µg/ml; summary of the method: as §1

For `NC[C@H]1O[C@H](O[C@H]2[C@H](OCCCCc3cn(-c4ccc(NC(=O)c5cc(Cl)ccc5O)cc4)nn3)[C@@H](O[C@H]3O[C@H](CO)[C@@H](O)[C@H](N)[C@H]3O)[C@H](N)C[C@@H]2N)[C@H](N)C[C@@H]1O`, the Activity [1] was “Active”, the MIC [2] was 8 µg/mL and the “fold change (FC)” value [3] was 4. For the same molecule, the MIC [4] was greater than 128 µg/mL, the MIC [5] was greater than 128 µg/mL and the “fold change (FC)” value [6] was 4. The “fold change (FC)” value [7] was 4, the “fold change (FC)” value [8] was 4 and the “fold change (FC)” value [9] was 4. For the same molecule, the “fold change (FC)” value [10] was 4, the “fold change (FC)” value [11] was 4 and the “fold change (FC)” value [12] was 4. The MIC [13] was greater than 128 µg/mL, the Activity [14] was “Active” and the Activity [15] was “Active”. The MIC [16] was 4 µg/mL, the MIC [17] was 0.25 µg/mL and the FIC [18] was 1. For the same molecule, the Activity [19] was “Active”, the Activity [20] was “Active” and the “fold change (FC)” value [21] was 4. For the same molecule, the “fold change (FC)” value [22] was 4 and the “fold change (FC)” value [23] was 4.
